For experiment [1], the target named is 5-hydroxytryptamine receptor 1B (Rattus norvegicus, UniProt P28564). The experiment is described as follows: Displacement of [125I]CYP from rat cerebral cortex 5HT1B receptor in presence of 30 uM propranolol. Format: tissue-based. On the technique in general: Displacement assays read how much labelled ligand stays bound in the presence of the test substance.

Experiment [2] concerns the target T1, 5-hydroxytryptamine receptor 1A (Homo sapiens, UniProt P08908).
T1 sequence (P08908 whole entry): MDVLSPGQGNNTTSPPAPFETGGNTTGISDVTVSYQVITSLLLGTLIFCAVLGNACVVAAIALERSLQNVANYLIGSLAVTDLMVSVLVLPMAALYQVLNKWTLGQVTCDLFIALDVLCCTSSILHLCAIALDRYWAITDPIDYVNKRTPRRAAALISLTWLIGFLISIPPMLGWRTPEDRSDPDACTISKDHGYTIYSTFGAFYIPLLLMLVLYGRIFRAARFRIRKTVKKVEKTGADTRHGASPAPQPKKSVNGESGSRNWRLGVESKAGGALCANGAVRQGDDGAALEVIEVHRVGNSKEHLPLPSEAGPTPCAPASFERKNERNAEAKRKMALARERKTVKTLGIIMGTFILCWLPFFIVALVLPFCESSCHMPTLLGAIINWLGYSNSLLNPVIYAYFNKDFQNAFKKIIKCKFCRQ
The experiment is described as follows: Binding affinity to human 5HT1A receptor. An outline of the steps:
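CHO-cell membranes with human 5-HT1A were incubated with 0.25 nmol/L [3H]8-OH-DPAT (final) for 60 min at 27 °C. Buffer: 50 mM Tris-HCl, 10 mM MgSO4, 0.5 mM EDTA, 0.1% ascorbic acid, pH 7.4. Compound came from 270 μmol/L DMSO stock, diluted in buffer. Filtration was through GF/C presoaked in 0.3% polyethyleneimine, with two cold Tris washes. Run in duplicate or triplicate; percent inhibition of binding calculated.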

For experiment [3], the target named is Muscarinic acetylcholine receptor M1 (Homo sapiens, UniProt P11229). The experiment is described as follows: Displacement of [3H]pirenzepine from human recombinant muscarinic M1 receptor.
The target in experiment [4] is Sodium-dependent dopamine transporter (Homo sapiens, UniProt Q01959). The experiment is described as follows: Displacement of [3H]BTCP from human recombinant DAT.
Another experiment deals with Substance-K receptor (Homo sapiens, UniProt P21452). The experiment in a line: Displacement of [125I]NKA from human recombinant NK2 receptor.
Experiment [5] is described as follows: Displacement of [3H]DADLE from human recombinant delta2 opioid receptor.
Another experiment deals with Adenosine receptor A1 (Homo sapiens, UniProt P30542). The experiment is described as follows: Displacement of [3H]DPCPX from human recombinant adenosine A1 receptor.
Experiment [6] addresses T2, 5-hydroxytryptamine receptor 3A (Cavia porcellus) (UniProt O70212).
T2 sequence (whole entry): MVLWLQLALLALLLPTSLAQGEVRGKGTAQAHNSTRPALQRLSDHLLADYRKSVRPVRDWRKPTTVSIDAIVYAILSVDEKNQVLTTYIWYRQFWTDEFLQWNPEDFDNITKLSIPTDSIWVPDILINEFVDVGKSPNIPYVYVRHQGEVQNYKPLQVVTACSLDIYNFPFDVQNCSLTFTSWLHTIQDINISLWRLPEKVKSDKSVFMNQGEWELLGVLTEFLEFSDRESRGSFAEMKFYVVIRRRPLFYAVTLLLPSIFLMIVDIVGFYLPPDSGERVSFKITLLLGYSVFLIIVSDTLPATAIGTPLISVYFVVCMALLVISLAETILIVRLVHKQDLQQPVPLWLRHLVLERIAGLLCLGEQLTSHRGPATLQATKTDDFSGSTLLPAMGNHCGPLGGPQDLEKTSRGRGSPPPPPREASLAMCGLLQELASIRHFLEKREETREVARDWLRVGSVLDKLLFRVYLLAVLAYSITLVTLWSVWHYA
The experiment is described as follows: Inhibition of 5HT3 receptor-mediated contraction of guinea pig ileum at 0.1 umol/L after 20 mins relative to control. The format is tissue-based. The essentials:
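Ileum strips in Tyrode solution at 37 °C, gassed 5% CO2/95% O2, isotonic contractions under 1 g load. After at least 3 stable contractions to 10 μM 2-methyl-5-HT, tissue exposed to compound or DMSO vehicle for 20 min, then 10 μM 2-methyl-5-HT re-added; contraction expressed as % inhibition of control.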

Experiment [7] concerns the target Adrenergic receptor alpha-1 (Rattus norvegicus, UniProt P15823+P23944+P43140). The experiment is described as follows: Displacement of [3H]prazosin from rat cerebral cortex alpha1 adrenergic receptor. Format: tissue-based.
The target in experiment [8] is Adrenergic receptor alpha-2 (Rattus norvegicus, UniProt P22086+P19328+P22909). The experiment in a line: Inhibition of rat alpha2 adrenergic receptor.
Experiment [9] addresses 5-hydroxytryptamine receptor 4 (Cavia porcellus, UniProt O70528). The experiment in a line: Inhibition of guinea pig 5HT4 receptor.
The target in experiment [10] is T3, 5-hydroxytryptamine receptor 3A (Homo sapiens, UniProt P46098).
T3 sequence (P46098 whole entry): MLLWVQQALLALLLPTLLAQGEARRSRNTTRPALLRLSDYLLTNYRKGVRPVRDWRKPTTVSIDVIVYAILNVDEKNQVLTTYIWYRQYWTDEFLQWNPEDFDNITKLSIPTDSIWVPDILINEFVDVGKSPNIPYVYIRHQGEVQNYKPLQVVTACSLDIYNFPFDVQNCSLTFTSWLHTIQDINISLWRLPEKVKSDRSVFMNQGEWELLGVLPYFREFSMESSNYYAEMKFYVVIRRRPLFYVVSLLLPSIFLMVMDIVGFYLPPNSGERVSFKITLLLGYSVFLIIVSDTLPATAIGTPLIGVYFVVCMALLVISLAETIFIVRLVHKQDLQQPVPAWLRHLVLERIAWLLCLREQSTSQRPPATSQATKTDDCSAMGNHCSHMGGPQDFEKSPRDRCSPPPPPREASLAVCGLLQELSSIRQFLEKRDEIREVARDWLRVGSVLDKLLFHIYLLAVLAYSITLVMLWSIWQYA
The experiment is described as follows: Displacement of [3H]BRL-43694 from human 5HT3 receptor expressed in HEK293 cells by liquid scintillation counting. The format is cell-based. The essentials:
(§1)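 HEK-293 membranes expressing human 5-HT3 were incubated with 0.5 nmol/L [3H]BRL-43694 (final) for 60 min at 25 °C. Buffer: 50 mM Tris-HCl, 5 mM MgCl2, 1 mM EDTA, pH 7.5. Compound came from 270 μmol/L DMSO stock, diluted in buffer. Filtration was through GF/B presoaked in 0.5% polyethyleneimine, with two cold Tris washes. Run in duplicate or triplicate; percent inhibition calculated.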

Experiment [11] deals with T4, 5-hydroxytryptamine receptor 1A (Homo sapiens) (UniProt P08908).
T4 sequence (whole entry): T1 sequence (P08908 whole entry)
The experiment is described as follows: Agonist activity at human cloned 5HT1A receptor expressed in CHO cells assessed as stimulation of [35S]GTPgammaS binding at 900 uL after 30 mins by liquid scintillation counting. The format is functional, cell-based. The essentials:
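Membranes from CHO cells expressing human 5-HT1A were diluted in 20 mM HEPES/3 mM MgCl2/120 mM NaCl, pH 7.4. They were preincubated with 20 μM GDP and test drug for 20 min at 30 °C, then held on ice for 15 min. [35S]GTPγS (100 pM) was added for 30 min at 30 °C. Samples were filtered, washed with cold HEPES/MgCl2 buffer, and bound radioactivity counted; EC50 and Emax reported.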
(GTPγS is a poorly hydrolysed GTP analogue; its binding reports G protein activation.)

Experiment [12] deals with T3, 5-hydroxytryptamine receptor 3A. The experiment is described as follows: Binding affinity to human 5HT3 receptor. An outline of the steps: as §1
Experiment [13] addresses 5-hydroxytryptamine receptor 6 (Homo sapiens, UniProt P50406). The experiment in a line: Displacement of [3H]LSD from human recombinant 5HT6 receptor.

Sequence of Substance-K receptor (P21452 whole entry): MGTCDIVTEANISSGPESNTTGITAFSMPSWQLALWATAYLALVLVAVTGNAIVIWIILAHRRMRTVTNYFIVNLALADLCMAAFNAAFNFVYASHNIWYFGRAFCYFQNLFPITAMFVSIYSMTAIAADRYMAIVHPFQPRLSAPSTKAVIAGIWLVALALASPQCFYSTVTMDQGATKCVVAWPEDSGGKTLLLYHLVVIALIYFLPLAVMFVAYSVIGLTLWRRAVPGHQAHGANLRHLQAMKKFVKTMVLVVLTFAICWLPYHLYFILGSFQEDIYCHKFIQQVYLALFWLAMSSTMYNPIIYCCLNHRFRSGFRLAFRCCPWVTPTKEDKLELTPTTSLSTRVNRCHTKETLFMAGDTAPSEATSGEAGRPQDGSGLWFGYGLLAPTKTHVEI
Sequence of 5-hydroxytryptamine receptor 1B (P28564 whole entry): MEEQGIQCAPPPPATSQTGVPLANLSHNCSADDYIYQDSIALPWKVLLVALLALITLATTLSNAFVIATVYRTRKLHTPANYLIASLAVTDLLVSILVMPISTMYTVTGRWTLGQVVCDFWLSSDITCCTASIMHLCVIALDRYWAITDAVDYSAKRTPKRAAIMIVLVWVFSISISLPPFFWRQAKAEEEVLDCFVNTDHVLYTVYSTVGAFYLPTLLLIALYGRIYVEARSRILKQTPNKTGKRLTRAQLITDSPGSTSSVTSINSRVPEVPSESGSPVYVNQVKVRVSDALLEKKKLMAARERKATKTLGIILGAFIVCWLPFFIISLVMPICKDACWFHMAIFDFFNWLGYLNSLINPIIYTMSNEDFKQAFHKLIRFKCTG
Sequence of Adenosine receptor A1 (P30542 whole entry): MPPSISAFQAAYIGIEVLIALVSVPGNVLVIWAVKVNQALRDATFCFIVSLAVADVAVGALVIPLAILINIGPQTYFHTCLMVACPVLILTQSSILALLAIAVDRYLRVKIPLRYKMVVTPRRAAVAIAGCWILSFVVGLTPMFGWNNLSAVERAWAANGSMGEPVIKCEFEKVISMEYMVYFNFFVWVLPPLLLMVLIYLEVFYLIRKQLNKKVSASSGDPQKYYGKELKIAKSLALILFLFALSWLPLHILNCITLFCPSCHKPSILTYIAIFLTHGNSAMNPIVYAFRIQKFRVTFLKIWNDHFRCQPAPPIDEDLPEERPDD
Sequence of 5-hydroxytryptamine receptor 4 (O70528 whole entry): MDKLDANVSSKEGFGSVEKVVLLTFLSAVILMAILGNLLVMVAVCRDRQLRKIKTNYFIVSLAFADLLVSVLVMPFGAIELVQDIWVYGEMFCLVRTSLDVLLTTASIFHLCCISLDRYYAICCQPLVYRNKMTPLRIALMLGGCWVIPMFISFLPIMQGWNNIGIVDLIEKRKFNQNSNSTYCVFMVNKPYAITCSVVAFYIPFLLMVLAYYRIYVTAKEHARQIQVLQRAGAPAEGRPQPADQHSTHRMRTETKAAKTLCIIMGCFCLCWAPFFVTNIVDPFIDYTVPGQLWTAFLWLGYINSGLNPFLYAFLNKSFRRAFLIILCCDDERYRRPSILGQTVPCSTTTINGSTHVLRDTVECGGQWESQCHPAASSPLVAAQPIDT
Sequence of Muscarinic acetylcholine receptor M1 (P11229 whole entry): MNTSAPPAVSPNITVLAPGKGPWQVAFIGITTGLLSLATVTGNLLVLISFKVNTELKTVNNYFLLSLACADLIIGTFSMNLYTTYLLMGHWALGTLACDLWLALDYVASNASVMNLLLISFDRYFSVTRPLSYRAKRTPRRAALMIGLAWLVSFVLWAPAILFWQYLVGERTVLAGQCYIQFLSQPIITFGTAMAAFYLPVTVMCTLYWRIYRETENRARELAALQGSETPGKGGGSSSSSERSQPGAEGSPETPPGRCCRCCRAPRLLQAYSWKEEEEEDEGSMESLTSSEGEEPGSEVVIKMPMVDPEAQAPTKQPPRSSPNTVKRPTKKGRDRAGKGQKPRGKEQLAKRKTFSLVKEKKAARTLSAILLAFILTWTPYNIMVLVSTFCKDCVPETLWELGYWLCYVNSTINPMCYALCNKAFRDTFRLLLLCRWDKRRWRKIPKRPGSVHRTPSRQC
Sequence of Sodium-dependent dopamine transporter (Q01959 whole entry): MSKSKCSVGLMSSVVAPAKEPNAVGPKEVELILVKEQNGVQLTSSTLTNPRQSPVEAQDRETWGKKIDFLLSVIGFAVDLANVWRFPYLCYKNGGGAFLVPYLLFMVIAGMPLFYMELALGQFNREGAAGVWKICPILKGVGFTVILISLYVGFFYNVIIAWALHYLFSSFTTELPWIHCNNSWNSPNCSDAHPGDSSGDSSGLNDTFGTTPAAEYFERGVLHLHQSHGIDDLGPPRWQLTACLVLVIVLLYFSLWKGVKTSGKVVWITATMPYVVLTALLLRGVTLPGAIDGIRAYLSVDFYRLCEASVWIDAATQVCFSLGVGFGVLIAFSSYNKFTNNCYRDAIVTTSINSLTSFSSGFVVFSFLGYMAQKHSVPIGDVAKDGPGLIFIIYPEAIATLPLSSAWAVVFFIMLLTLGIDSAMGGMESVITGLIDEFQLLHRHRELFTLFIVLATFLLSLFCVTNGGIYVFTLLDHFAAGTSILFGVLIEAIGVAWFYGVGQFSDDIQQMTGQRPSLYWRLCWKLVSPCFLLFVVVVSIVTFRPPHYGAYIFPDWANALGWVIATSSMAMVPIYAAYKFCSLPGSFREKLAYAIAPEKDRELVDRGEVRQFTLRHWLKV
Sequence of 5-hydroxytryptamine receptor 6 (P50406 whole entry): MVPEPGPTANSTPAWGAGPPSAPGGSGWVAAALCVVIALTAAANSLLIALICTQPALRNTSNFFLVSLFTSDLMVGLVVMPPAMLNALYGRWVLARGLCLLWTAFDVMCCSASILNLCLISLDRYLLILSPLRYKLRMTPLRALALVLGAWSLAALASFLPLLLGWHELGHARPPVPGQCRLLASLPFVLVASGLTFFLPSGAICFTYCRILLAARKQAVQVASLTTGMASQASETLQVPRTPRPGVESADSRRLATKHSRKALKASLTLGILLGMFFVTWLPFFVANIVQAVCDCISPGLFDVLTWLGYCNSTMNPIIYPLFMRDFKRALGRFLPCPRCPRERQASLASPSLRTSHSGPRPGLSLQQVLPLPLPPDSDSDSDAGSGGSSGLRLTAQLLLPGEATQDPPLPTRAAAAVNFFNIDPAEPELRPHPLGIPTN

Regarding `Nn1c(CCCCN2CCN(c3ccc4ccccc4n3)CC2)nc2c(c1=O)CCCC2`, the IC50 (in experiment [1]; in experiment [3]; in [4]; on Substance-K receptor; in experiment [5]; at Adenosine receptor A1) was greater than 1000 nM each time. Moreover, the IC50 in experiment [7] is 1 ×10⁻⁶ mol/L; in experiment [8], greater than 100 nM; in [9] it was greater than 1000 nM; in [10], 8.9 nM; in experiment [13], greater than 1000 nM. Besides, the inhibition constant Ki came to 0.701 nM in experiment [2] and 4.72 nM in experiment [12]. Further, in experiment [6], the inhibition was 70.4%. Besides, the Emax in experiment [11] was determined as 99.8%.

As a reminder, the Ki is a dissociation constant, usually derived from enzyme kinetics or from competition with a known ligand. One may read the inhibition as the relative decrease from the control value, in per cent. Higher therefore signals a strong effect. By Emax is commonly meant the size of the effect at its maximum, as opposed to the concentration needed.

These data come from ChEMBL document CHEMBL1275331, “Discovery of a novel 5-HT(3) antagonist/5-HT(1A) agonist 3-amino-5,6,7,8-tetrahydro-2-{4-[4-(quinolin-2-yl)piperazin-1-yl]butyl}quinazolin-4(3H)-one (TZB-30878) as an orally bioavailable agent for irritable bowel syndrome” (J Med Chem, 2010).
